Our source for the Tm and folding enthalpy values is the array DNA melting data of Ke et al. (doi:10.1101/2024.01.08.574731).

The nature of series [1]: melting temperature; fluorescence melt of hairpins on a sequencing array, two-state fit, raised by 9.35 °C to match UV melts. To be noted: sodium 0.088 M. A digest of the protocol:
(§1)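 To match UV melts, fitted temperatures were raised by 9.35 °C. These fits were bootstrapped two-state models that gave melting temperature and folding enthalpy, combined by inverse variance over four replicates. The input was normalised Cy3 fluorescence of library hairpins with annealed Cy3 and quencher oligos on a sequenced MiSeq flow cell, imaged in 50 mM Na-HEPES pH 8.0, 25 mM NaCl in 2.5 °C steps up to 60 °C.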

A short description of series [2]: folding enthalpy; higher = less favourable; fluorescence melt of hairpins on a sequencing array, two-state fit. To be noted: sodium 0.088 M. A digest of the protocol:
as §1

Turning to GTTGGCGCGAAAGCGAAC (((..(((....)))))), the Tm in series [1] was determined as 45.9 °C. In addition, in series [2], the folding enthalpy is -12.9 kcal/mol.
The corresponding values for GTTGGCGGAAACGTCAGC (.((.((....)).)).) are 42.3 °C and -21.6 kcal/mol.
As for GTTGGCTCGAAAGAGAAC (((..(((....)))))), in series [1], the Tm stood at 34.9 °C. Moreover, the folding enthalpy in series [2] is -17.1 kcal/mol.
The like results for GTTGGGGGAAACTCCAAC (((((.(....).))))) were, in that order, 50.4 °C and -41.2 kcal/mol.
Regarding GTTGGGGGAAACTCCGAC ((.((.(....).)).)), the Tm in series [1] was determined as 41.6 °C. Besides, in series [2], the folding enthalpy was -25.9 kcal/mol.
Take GTTGGGTCGAAAGACAAC (((..(((....)))))): the Tm in series [1] worked out at 38.1 °C. Further, the folding enthalpy in series [2] is -18.2 kcal/mol.
As for GTTGGTGGAAACACCAGC (.(((((....))))).), the Tm in series [1] amounted to 50.6 °C. In addition, the folding enthalpy in series [2] was -21.5 kcal/mol.
Take GTTGGTGGAAACACCGAC ((.((((....)))).)): the Tm in series [1] came out at 53.4 °C. In series [2], the folding enthalpy is -39 kcal/mol.
On to GTTGTAACGAAAGTTAAC (((..(((....)))))), for which, in series [1], the Tm worked out at 37.9 °C. In addition, in series [2], the folding enthalpy is -26.1 kcal/mol.
Consider GTTGTAGGAAACTACGAC ((.((((....)))).)), for which the Tm in series [1] was determined as 45.8 °C. Moreover, the folding enthalpy in series [2] is -26 kcal/mol.
The like results for GTTGTAGGAAACTGCAAC ((((.((....)).)))) were, in that order, 46.9 °C and -17.8 kcal/mol.
Regarding GTTGTCGAAAGACCCAAC ((((((....)))..))), the Tm in series [1] stood at 26.6 °C. Also, the folding enthalpy in series [2] is -11.1 kcal/mol.
For the sequence GTTGTCGAAAGACGCAAC ((((((....)))..))), in series [1], the Tm was found to be 31.9 °C. Further, the folding enthalpy in series [2] was -9.32 kcal/mol.
Take GTTGTCGGAAACGACAGC (.(((((....))))).): the Tm in series [1] is 55.7 °C. Moreover, the folding enthalpy in series [2] was -24 kcal/mol.
The like results for GTTGTCGGAAACGACGAC ((.((((....)))).)) were, in that order, 55.1 °C and -24.8 kcal/mol.
The corresponding values for GTTGTGCGAAAGCAAAAC (((.(((....))).))) are 48.7 °C and -24 kcal/mol.
The corresponding values for GTTGTGGGAAACCACAGC (.(((((....))))).) are 49.7 °C and -20 kcal/mol.
For GTTGTGGGAAACCGCAAC ((((.((....)).)))), the Tm in series [1] was found to be 53.8 °C. Further, in series [2], the folding enthalpy is -43 kcal/mol.
With GTTGTGGGAAACTACAGC (.(((.(....).))).), the Tm in series [1] was 32 °C. The folding enthalpy in series [2] is -16.8 kcal/mol.
The like results for GTTGTGGGAAACTACGAC ((.((.(....).)).)) were, in that order, 33.8 °C and -14.3 kcal/mol.
GTTGTGGGAAACTGCAAC ((((..(....)..)))): the Tm in series [1] was 39.3 °C. In addition, in series [2], the folding enthalpy was -12.7 kcal/mol.
The corresponding values for GTTGTTACGAAAGTAAAC (((..(((....)))))) are 44.2 °C and -27.2 kcal/mol.
The like results for GTTGTTCGAAAGAAGAAC (((.(((....))).))) were, in that order, 43.3 °C and -27.6 kcal/mol.
The like results for GTTTACCCGAAAGGGAAC (((..(((....)))))) were, in that order, 26.8 °C and -9.41 kcal/mol.
As to GTTTACCGAAAGGTTAAC (((.(((....))).))), in series [1], the Tm worked out at 43.7 °C. In addition, the folding enthalpy in series [2] was -24.9 kcal/mol.
The like results for GTTTACGAAAGTACAAC ((((((....))).))) were, in that order, 30.4 °C and -11.9 kcal/mol.
The like results for GTTTAGCGAAAGCTGAAC (((.(((....))).))) were, in that order, 51.3 °C and -30.4 kcal/mol.
For the sequence GTTTAGGGAAACTTAAAC (((((.(....).))))), the Tm in series [1] was determined as 35.5 °C. Besides, the folding enthalpy in series [2] is -15.4 kcal/mol.
Consider GTTTATCGAAAGATCAAC (((.(((....))).))), for which the Tm in series [1] turned out to be 34.6 °C. The folding enthalpy in series [2] was -22.1 kcal/mol.
With GTTTCACGAAAGTGTAAC (((.(((....))).))), the Tm in series [1] came out at 44.7 °C. The folding enthalpy in series [2] was -24.6 kcal/mol.
The corresponding values for GTTTCAGGAAACCGAAAC (((((.(....).))))) are 37.4 °C and -30 kcal/mol.
On to GTTTCCGAAAGGAAAAC ((((((....))).))), for which, in series [1], the Tm is 45.1 °C. Moreover, in series [2], the folding enthalpy is -16.1 kcal/mol.
In the case of GTTTCCGAAAGGAAAC ((((((....)))))), the Tm in series [1] was 67.8 °C. The folding enthalpy in series [2] was -41.3 kcal/mol.
GTTTCCGAAAGGACAAC ((((((....))).))): the Tm in series [1] is 39.6 °C. Also, in series [2], the folding enthalpy is -16.6 kcal/mol.
The corresponding values for GTTTCCGAAAGGAGAAC ((((((....))).))) are 34.7 °C and -16.5 kcal/mol.
The corresponding values for GTTTCCGAAAGGATAAC ((((((....))).))) are 37.6 °C and -19.8 kcal/mol.
